Assay results taken from ChEMBL document CHEMBL2331148, “Design and synthesis of imidazole and triazole derivatives as Lp-PLA₂ inhibitors and the unexpected discovery of highly potent quaternary ammonium salts” (Bioorg Med Chem Lett, 2013).
The source made the active and inactive calls. The rule behind the calls is not given here.

Columns and labels:
Oryctolagus cuniculus [1] = species on record: Oryctolagus cuniculus; assay: Inhibition of rabbit plasma Lp-PLA2 at 10 microM by liquid scintillation counting; type: cell-free
Summary of the method: (§1)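 Plasma used as the enzyme source. Compounds were added from DMSO solution to buffer of 50 mmol/L HEPES (pH 7.4) and 150 mmol/L NaCl. Preincubated 5 min at 37 °C, then [3H]PAF (1uCi) was added and incubated 10 min at 37 °C. Lipids were extracted with CHCl3/MeOH (2:1) and centrifuged at 12000g, 4 °C, 15 min. Supernatant radioactivity was counted. Result is % inhibition at the tested concentration.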

Oryctolagus cuniculus [2] = species on record: Oryctolagus cuniculus; assay: Inhibition of rabbit plasma Lp-PLA2 at 100 nM by liquid scintillation counting; type: cell-free; summary of the method: as §1
Oryctolagus cuniculus [3] = species on record: Oryctolagus cuniculus; assay: Inhibition of rabbit plasma Lp-PLA2 at 10 nM by liquid scintillation counting; type: cell-free; summary of the method: as §1
Homo sapiens [4] = species on record: Homo sapiens; assay: Inhibition of human plasma Lp-PLA2 at 10 nM by liquid scintillation counting; type: cell-free; summary of the method: as §1
Homo sapiens [5] = species on record: Homo sapiens; assay: Inhibition of human plasma Lp-PLA2 at 1 nM by liquid scintillation counting; type: cell-free; summary of the method: as §1
Oryctolagus cuniculus [6] = species on record: Oryctolagus cuniculus; assay: Inhibition of rabbit plasma Lp-PLA2 at 1 microM by liquid scintillation counting; type: cell-free; summary of the method: as §1
Mus musculus [7] = assay: Inhibition of plasma Lp-PLA2 in Apo-E mouse model at 50 mg/kg, ip measured after 24 hrs by in vivo inhibition assay; type: functional, organism-based; design: dose 50 mg/kg
Mus musculus [8] = assay: Inhibition of plasma Lp-PLA2 in Apo-E mouse model at 50 mg/kg, ip measured after 12 hrs by in vivo inhibition assay; type: functional, organism-based; design: dose 50 mg/kg

Row | inhibition (Oryctolagus cuniculus [1]) [%] | inhibition (Oryctolagus cuniculus [2]) [%] | inhibition (Oryctolagus cuniculus [3]) [%] | inhibition (Homo sapiens [4]) [%] | inhibition (Homo sapiens [5]) [%] | inhibition (Oryctolagus cuniculus [6]) [%] | SMILES | inhibition (Mus musculus [7]) | inhibition (Mus musculus [8])
1 | 3 | – | – | – | – | – | O=c1nc(SCc2ccc(F)cc2)n(Cc2nccn2Cc2ccc(-c3ccccc3)cc2)c2c1CCC2 | – | –
2 | – | 87 | 34 | 93 | 68 | – | O=c1nc(SCc2ccc(F)cc2)n(Cc2nnc(C3CC3)n2Cc2ccc(-c3ccc(C(F)(F)F)cc3)cc2)c2c1CCC2 | – | –
3 | – | 76 | 16 | 69 | 23 | – | C[C@@H]1CN(Cc2nnc(Cn3c(SCc4ccc(F)cc4)nc(=O)c4c3CCC4)n2Cc2ccc(-c3ccc(C(F)(F)F)cc3)cc2)C[C@H](C)O1 | – | –
4 | 20 | – | – | – | – | 16 | CCN(CC)CCn1c(-c2ccc(-c3ccc(C(F)(F)F)cc3)cc2)cnc1Cn1c(SCc2ccc(F)cc2)nc(=O)c2c1CCC2 | – | –
5 | 88 | – | – | – | – | 42 | CCCCCCCCCCCCn1ccnc1Cn1c(SCc2ccc(F)cc2)nc(=O)c2c1CCC2 | – | –
6 | 40 | – | – | – | – | – | CCn1c(Cc2ccc(-c3ccc(C(F)(F)F)cc3)cc2)nnc1Cn1c(SCc2ccc(F)cc2)nc(=O)c2c1CCC2 | – | –
7 | – | 90 | 10 | 93 | 71 | – | CN(Cc1ccc(F)cc1)Cc1nnc(Cn2c(SCc3ccc(F)cc3)nc(=O)c3c2CCC3)n1Cc1ccc(-c2ccc(C(F)(F)F)cc2)cc1 | – | –
8 | – | 75 | 7 | 68 | 49 | – | CCS(=O)(=O)NCc1nnc(Cn2c(SCc3ccc(F)cc3)nc(=O)c3c2CCC3)n1Cc1ccc(-c2ccc(C(F)(F)F)cc2)cc1 | – | –
9 | – | 67 | 8 | 67 | 44 | – | CC(=O)NCc1nnc(Cn2c(SCc3ccc(F)cc3)nc(=O)c3c2CCC3)n1Cc1ccc(-c2ccc(C(F)(F)F)cc2)cc1 | – | –
10 | – | 93 | 91 | 97 | 77 | – | C[N+](C)(C)Cc1nnc(Cn2c(SCc3ccc(F)cc3)nc(=O)c3c2CCC3)n1Cc1ccc(-c2ccc(C(F)(F)F)cc2)cc1 | – | –
11 | – | 86 | 16 | 77 | 38 | – | CN(Cc1nnc(Cn2c(SCc3ccc(F)cc3)nc(=O)c3c2CCC3)n1Cc1ccc(-c2ccc(C(F)(F)F)cc2)cc1)C1CC1 | – | –
12 | 6 | – | – | – | – | – | CCCCCCCCCCc1cnc(Cn2c(SCc3ccc(F)cc3)nc(=O)c3c2CCC3)n1CCN(CC)CC | – | –
13 | – | 97 | 91 | 99 | 95 | – | C[N+](C)(Cc1ccc(F)cc1)Cc1nnc(Cn2c(SCc3ccc(F)cc3)nc(=O)c3c2CCC3)n1Cc1ccc(-c2ccc(C(F)(F)F)cc2)cc1 | Active | –
14 | – | 73 | 23 | 65 | 58 | – | O=c1nc(SCc2ccc(F)cc2)n(Cc2nnc(CO)n2Cc2ccc(-c3ccc(C(F)(F)F)cc3)cc2)c2c1CCC2 | – | –
15 | – | 79 | 10 | 73 | 11 | – | Cc1nnc(Cn2c(SCc3ccc(F)cc3)nc(=O)c3c2CCC3)n1Cc1ccc(-c2ccc(C(F)(F)F)cc2)cc1 | – | –
16 | – | 90 | 29 | 89 | 68 | – | CC(O)c1nnc(Cn2c(SCc3ccc(F)cc3)nc(=O)c3c2CCC3)n1Cc1ccc(-c2ccc(C(F)(F)F)cc2)cc1 (configuration not stated) | – | –
17 | – | 79 | 10 | 67 | 21 | – | O=c1nc(SCc2ccc(F)cc2)n(Cc2ncc(CN3CCCC3)n2Cc2ccc(-c3ccc(C(F)(F)F)cc3)cc2)c2c1CCC2 | – | –
18 | 27 | – | – | – | – | – | CCCCCCCCCCc1nnc(Cn2c(SCc3ccc(F)cc3)nc(=O)c3c2CCC3)n1CC | – | –
19 | – | 67 | – | – | – | 95 | O=c1nc(SCc2ccc(F)cc2)n(Cc2nncn2Cc2ccc(-c3ccc(C(F)(F)F)cc3)cc2)c2c1CCC2 | – | –

Row | inhibition (Oryctolagus cuniculus [1]) [%] | inhibition (Oryctolagus cuniculus [2]) [%] | inhibition (Oryctolagus cuniculus [3]) [%] | inhibition (Homo sapiens [4]) [%] | inhibition (Homo sapiens [5]) [%] | inhibition (Oryctolagus cuniculus [6]) [%] | SMILES | inhibition (Mus musculus [7]) | inhibition (Mus musculus [8])
20 | – | – | 88 | 97 | 79 | – | O=c1nc(SCc2ccc(F)cc2)n(Cc2ncc(C[N+]3(Cc4ccc(F)cc4)CCCC3)n2Cc2ccc(-c3ccc(C(F)(F)F)cc3)cc2)c2c1CCC2 | – | –
21 | – | 88 | 10 | 75 | 52 | – | CCN(CC)Cc1cnc(Cn2c(SCc3ccc(F)cc3)nc(=O)c3c2CCC3)n1Cc1ccc(-c2ccc(C(F)(F)F)cc2)cc1 | – | –
22 | – | 85 | 13 | 77 | 35 | – | CC(C)N(C)Cc1nnc(Cn2c(SCc3ccc(F)cc3)nc(=O)c3c2CCC3)n1Cc1ccc(-c2ccc(C(F)(F)F)cc2)cc1 | – | –
23 | – | 85 | 21 | 78 | 60 | – | CCN(CC)Cc1nnc(Cn2c(SCc3ccc(F)cc3)nc(=O)c3c2CCC3)n1Cc1ccc(-c2ccc(C(F)(F)F)cc2)cc1 | – | –
24 | – | 88 | 21 | 85 | 62 | – | CN(C)Cc1nnc(Cn2c(SCc3ccc(F)cc3)nc(=O)c3c2CCC3)n1Cc1ccc(-c2ccc(C(F)(F)F)cc2)cc1 | – | –
25 | – | 82 | 11 | 71 | 57 | – | CN(C)C1CCN(Cc2nnc(Cn3c(SCc4ccc(F)cc4)nc(=O)c4c3CCC4)n2Cc2ccc(-c3ccc(C(F)(F)F)cc3)cc2)CC1 | – | –
26 | – | 91 | 34 | 92 | 71 | – | CC(C)c1nnc(Cn2c(SCc3ccc(F)cc3)nc(=O)c3c2CCC3)n1Cc1ccc(-c2ccc(C(F)(F)F)cc2)cc1 | – | –
27 | – | 17 | – | – | – | 80 | O=c1nc(SCc2ccc(F)cc2)n(Cc2nccn2Cc2ccc(-c3ccc(C(F)(F)F)cc3)cc2)c2c1CCC2 | – | –
28 | – | 87 | 13 | 75 | 54 | – | CN(C)Cc1cnc(Cn2c(SCc3ccc(F)cc3)nc(=O)c3c2CCC3)n1Cc1ccc(-c2ccc(C(F)(F)F)cc2)cc1 | – | –
29 | – | 67 | 15 | 51 | 45 | – | COC(=O)C(C)(C)N1CCN(Cc2nnc(Cn3c(SCc4ccc(F)cc4)nc(=O)c4c3CCC4)n2Cc2ccc(-c3ccc(C(F)(F)F)cc3)cc2)CC1 | – | –
30 | – | 99 | 97 | 97 | 85 | – | C[N+](C)(Cc1ccc(F)cc1)Cc1cnc(Cn2c(SCc3ccc(F)cc3)nc(=O)c3c2CCC3)n1Cc1ccc(-c2ccc(C(F)(F)F)cc2)cc1 | – | –
31 | – | 99 | 82 | 95 | 80 | – | CCN(CC)CCN(Cc1ccc(-c2ccc(C(F)(F)F)cc2)cc1)C(=O)Cn1c(SCc2ccc(F)cc2)nc(=O)c2c1CCC2 | – | Active
32 | – | 90 | 20 | 82 | 64 | – | CCN1CCN(Cc2nnc(Cn3c(SCc4ccc(F)cc4)nc(=O)c4c3CCC4)n2Cc2ccc(-c3ccc(C(F)(F)F)cc3)cc2)CC1 | – | –
33 | – | 88 | 25 | 88 | 65 | – | CCCc1nnc(Cn2c(SCc3ccc(F)cc3)nc(=O)c3c2CCC3)n1Cc1ccc(-c2ccc(C(F)(F)F)cc2)cc1 | – | –
34 | 34 | – | – | – | – | 21 | CCn1c(Cn2c(SCc3ccc(F)cc3)nc(=O)c3c2CCC3)nnc1-c1ccc(-c2ccc(C(F)(F)F)cc2)cc1 | – | –
35 | – | 86 | 11 | 69 | 58 | – | O=c1nc(SCc2ccc(F)cc2)n(Cc2ncc(CN3CCCCC3)n2Cc2ccc(-c3ccc(C(F)(F)F)cc3)cc2)c2c1CCC2 | – | –
36 | 50 | – | – | – | – | 2 | O=c1nc(SCc2ccc(F)cc2)n(Cc2nccn2Cc2ccc(-c3ccc(Cl)cc3)cc2)c2c1CCC2 | – | –
37 | 28 | – | – | – | – | – | Cc1ccc(-c2ccc(Cn3ccnc3Cn3c(SCc4ccc(F)cc4)nc(=O)c4c3CCC4)cc2)cc1 | – | –
